In ChEMBL document CHEMBL4819122, “Novel 4-(piperazin-1-yl)quinolin-2(1H)-one bearing thiazoles with antiproliferative activity through VEGFR-2-TK inhibition” (Bioorg Med Chem, 2021):
The source made the active and inactive calls. No cut-off for these calls is given here.

Key:
CCRF-CEM = assay: Cytotoxicity against human CCRF-CEM assessed as growth inhibition at 10 uM by NCI protocol relative to control; assay type: functional; conditions: read-out: GI
How it was run: (§1)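 Run by NCI as a single-dose screen at 10 μM across the sixty-cell-line panel, which covers nine human tumour tissue types. The read-out is percent growth inhibition of treated cells relative to untreated cells.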

HL-60 = assay: Cytotoxicity against human HL60 assessed as growth inhibition at 10 uM by NCI protocol relative to control; assay type: functional; conditions: read-out: GI; how it was run: as §1
K562 = assay: Cytotoxicity against human K-562 assessed as growth inhibition at 10 uM by NCI protocol relative to control; assay type: functional; conditions: read-out: GI; how it was run: as §1
MOLT-4 = assay: Cytotoxicity against human MOLT-4 assessed as growth inhibition at 10 uM by NCI protocol relative to control; assay type: functional; conditions: read-out: GI; how it was run: as §1
RPMI-8226 = assay: Cytotoxicity against human RPMI-8226 assessed as growth inhibition at 10 uM by NCI protocol relative to control; assay type: functional; conditions: read-out: GI; how it was run: as §1
SR = assay: Cytotoxicity against human SR assessed as growth inhibition at 10 uM by NCI protocol relative to control; assay type: functional; conditions: read-out: GI
How it was run: (§2)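 Run by the NCI under its standard protocol: one dose of 10 μM against a sixty-line panel from nine human tumour tissues. Result given as percent growth inhibition of treated cells relative to untreated cells.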

A549 = assay: Cytotoxicity against human A549 assessed as growth inhibition at 10 uM by NCI protocol relative to control; assay type: functional; conditions: read-out: GI; how it was run: as §1
EKVX = assay: Cytotoxicity against human EKVX assessed as growth inhibition at 10 uM by NCI protocol relative to control; assay type: functional; conditions: read-out: GI; how it was run: as §1
HOP-92 = assay: Cytotoxicity against human HOP-92 assessed as growth inhibition at 10 uM by NCI protocol relative to control; assay type: functional; conditions: read-out: GI; how it was run: as §1
NCI-H23 = assay: Cytotoxicity against human NCI-H23 assessed as growth inhibition at 10 uM by NCI protocol relative to control; assay type: functional; conditions: read-out: GI; how it was run: as §1
NCI-H322M = assay: Cytotoxicity against human NCI-H322M assessed as growth inhibition at 10 uM by NCI protocol relative to control; assay type: functional; conditions: read-out: GI; how it was run: as §1
NCI-H460 = assay: Cytotoxicity against human NCI-H460 assessed as growth inhibition at 10 uM by NCI protocol relative to control; assay type: functional; conditions: read-out: GI; how it was run: as §1
NCI-H522 = assay: Cytotoxicity against human NCI-H522 assessed as growth inhibition at 10 uM by NCI protocol relative to control; assay type: functional; conditions: read-out: GI; how it was run: as §1
HCC 2998 = assay: Cytotoxicity against human HCC-2998 assessed as growth inhibition at 10 uM by NCI protocol relative to control; assay type: functional; conditions: read-out: GI; how it was run: as §1
HCT-116 = assay: Cytotoxicity against human HCT-116 assessed as growth inhibition at 10 uM by NCI protocol relative to control; assay type: functional; conditions: read-out: GI; how it was run: as §1
HCT-15 = assay: Cytotoxicity against human HCT-15 assessed as growth inhibition at 10 uM by NCI protocol relative to control; assay type: functional; conditions: read-out: GI; how it was run: as §1
HT-29 = assay: Cytotoxicity against human HT29 assessed as growth inhibition at 10 uM by NCI protocol relative to control; assay type: functional; conditions: read-out: GI; how it was run: as §1
SW-620 = assay: Cytotoxicity against human SW-620 assessed as growth inhibition at 10 uM by NCI protocol relative to control; assay type: functional; conditions: read-out: GI; how it was run: as §2
SF-295 = assay: Cytotoxicity against human SF-295 assessed as growth inhibition at 10 uM by NCI protocol relative to control; assay type: functional; conditions: read-out: GI; how it was run: as §1
SF-539 = assay: Cytotoxicity against human […] assessed as growth inhibition at 10 uM by NCI protocol relative to control; assay type: functional; conditions: read-out: GI; how it was run: as §1
SNB-19 = assay: Cytotoxicity against human SNB-19 assessed as growth inhibition at 10 uM by NCI protocol relative to control; assay type: functional; conditions: read-out: GI; how it was run: as §2
SNB-75 = assay: Cytotoxicity against human SNB-75 assessed as growth inhibition at 10 uM by NCI protocol relative to control; assay type: functional; conditions: read-out: GI; how it was run: as §2
U-251 = assay: Cytotoxicity against human U251 assessed as growth inhibition at 10 uM by NCI protocol relative to control; assay type: functional; conditions: read-out: GI; how it was run: as §2
LOX IMVI = assay: Cytotoxicity against human LOX IMVI assessed as growth inhibition at 10 uM by NCI protocol relative to control; assay type: functional; conditions: read-out: GI; how it was run: as §1
Malme-3M = assay: Cytotoxicity against human MALME-3M assessed as growth inhibition at 10 uM by NCI protocol relative to control; assay type: functional; conditions: read-out: GI; how it was run: as §1
M14 = assay: Cytotoxicity against human M14 assessed as growth inhibition at 10 uM by NCI protocol relative to control; assay type: functional; conditions: read-out: GI; how it was run: as §1
MDA-MB-435 = assay: Cytotoxicity against human MDA-MB-435 assessed as growth inhibition at 10 uM by NCI protocol relative to control; assay type: functional, cell-based; how it was run: as §1
SK-MEL-28 = assay: Cytotoxicity against human SK-MEL-28 assessed as growth inhibition at 10 uM by NCI protocol relative to control; assay type: functional; conditions: read-out: GI; how it was run: as §1
SK-MEL-5 = assay: Cytotoxicity against human SK-MEL-5 assessed as growth inhibition at 10 uM by NCI protocol relative to control; assay type: functional; conditions: read-out: GI; how it was run: as §1
UACC-257 = assay: Cytotoxicity against human UACC-257 assessed as growth inhibition at 10 uM by NCI protocol relative to control; assay type: functional; conditions: read-out: GI; how it was run: as §2
UACC-62 = assay: Cytotoxicity against human UACC-62 assessed as growth inhibition at 10 uM by NCI protocol relative to control; assay type: functional; conditions: read-out: GI; how it was run: as §2
IGROV-1 = assay: Cytotoxicity against human IGROVI assessed as growth inhibition at 10 uM by NCI protocol relative to control; assay type: functional; conditions: read-out: GI; how it was run: as §1
OVCAR-4 = assay: Cytotoxicity against human OVCAR-4 assessed as growth inhibition at 10 uM by NCI protocol relative to control; assay type: functional; conditions: read-out: GI; how it was run: as §1
OVCAR-8 = assay: Cytotoxicity against human OVCAR-8 assessed as growth inhibition at 10 uM by NCI protocol relative to control; assay type: functional; conditions: read-out: GI; how it was run: as §1
NCI/ADR-RES = assay: Cytotoxicity against human NCl/ADR-RES assessed as growth inhibition at 10 uM by NCI protocol relative to control; assay type: functional; conditions: read-out: GI; how it was run: as §1
SK-OV-3 = assay: Cytotoxicity against human SK-OV-3 assessed as growth inhibition at 10 uM by NCI protocol relative to control; assay type: functional; conditions: read-out: GI; how it was run: as §1
786-0 = assay: Cytotoxicity against human 786-0 assessed as growth inhibition at 10 uM by NCI protocol relative to control; assay type: functional; conditions: read-out: GI; how it was run: as §1
A498 = assay: Cytotoxicity against human A498 assessed as growth inhibition at 10 uM by NCI protocol relative to control; assay type: functional; conditions: read-out: GI; how it was run: as §1
ACHN = assay: Cytotoxicity against human ACHN assessed as growth inhibition at 10 uM by NCI protocol relative to control; assay type: functional; conditions: read-out: GI; how it was run: as §1
CAKI-1 = assay: Cytotoxicity against human Caki1 assessed as growth inhibition at 10 uM by NCI protocol relative to control; assay type: functional; conditions: read-out: GI; how it was run: as §1
RXF 393 = assay: Cytotoxicity against human RXF 393 assessed as growth inhibition at 10 uM by NCI protocol relative to control; assay type: functional; conditions: read-out: GI; how it was run: as §1
SN12C = assay: Cytotoxicity against human SN12C assessed as growth inhibition at 10 uM by NCI protocol relative to control; assay type: functional; conditions: read-out: GI; how it was run: as §2
TK-10 = assay: Cytotoxicity against human TK-10 assessed as growth inhibition at 10 uM by NCI protocol relative to control; assay type: functional; conditions: read-out: GI; how it was run: as §2
UO-31 = assay: Cytotoxicity against human UO31 assessed as growth inhibition at 10 uM by NCI protocol relative to control; assay type: functional; conditions: read-out: GI; how it was run: as §2
PC-3 = assay: Cytotoxicity against human PC3 assessed as growth inhibition at 10 uM by NCI protocol relative to control; assay type: functional; conditions: read-out: GI; how it was run: as §1
DU-145 = assay: Cytotoxicity against human DU-145 assessed as growth inhibition at 10 uM by NCI protocol relative to control; assay type: functional; conditions: read-out: GI; how it was run: as §1
MCF7 = assay: Cytotoxicity against human MCF7 assessed as growth inhibition at 10 uM by NCI protocol relative to control; assay type: functional; conditions: read-out: GI; how it was run: as §1
MDA-MB-231 = assay: Cytotoxicity against human MDA-MB-231 assessed as growth inhibition at 10 uM by NCI protocol relative to control; assay type: functional; conditions: read-out: GI; how it was run: as §1
Hs-578T = assay: Cytotoxicity against human HS 578T assessed as growth inhibition at 10 uM by NCI protocol relative to control; assay type: functional; conditions: read-out: GI; how it was run: as §1
BT-549 = assay: Cytotoxicity against human BT-549 assessed as growth inhibition at 10 uM by NCI protocol relative to control; assay type: functional; conditions: read-out: GI; how it was run: as §1
T47D [1] = assay: Cytotoxicity against human T-47D assessed as growth inhibition at 10 uM by NCI protocol relative to control; assay type: functional; conditions: read-out: GI; how it was run: as §2
MDA-MB-468 = assay: Cytotoxicity against human MDA-MB-468 assessed as growth inhibition at 10 uM by NCI protocol relative to control; assay type: functional; conditions: read-out: GI; how it was run: as §1
T47D [2] = assay: Cytotoxicity against human T47D cells assessed as reduction in cell viability after 3 hrs by MTT assay

## COc1ccc(-c2csc(NC(=O)CN3CCN(c4cc(=O)[nH]c5ccc(F)cc45)CC3)n2)cc1
CCRF-CEM
  inhibition of growth at 10 µM: 29.8%
HL-60
  inhibition of growth at 10 µM: 23.5%
K562
  inhibition of growth at 10 µM: 30.1%
MOLT-4
  inhibition of growth at 10 µM: 46.7%
RPMI-8226
  inhibition of growth at 10 µM: 40.9%
SR
  inhibition of growth at 10 µM: 34.7%
A549
  inhibition of growth at 10 µM: 29.5%
EKVX
  inhibition of growth at 10 µM: 24.9%
HOP-92
  inhibition of growth at 10 µM: 25.4%
NCI-H23
  inhibition of growth at 10 µM: 16.6%
NCI-H322M
  inhibition of growth at 10 µM: 12.6%
NCI-H460
  inhibition of growth at 10 µM: 12.5%
NCI-H522
  inhibition of growth at 10 µM: 21.6%
HCC 2998
  inhibition of growth at 10 µM: 15.8%
HCT-116
  inhibition of growth at 10 µM: 15.9%
HCT-15
  inhibition of growth at 10 µM: 26.6%
HT-29
  inhibition of growth at 10 µM: 22.1%
SW-620
  inhibition of growth at 10 µM: 34.6%
SF-295
  inhibition of growth at 10 µM: 17.5%
SF-539
  inhibition of growth at 10 µM: 30.5%
SNB-19
  inhibition of growth at 10 µM: 15.3%
SNB-75
  inhibition of growth at 10 µM: 23.9%
U-251
  inhibition of growth at 10 µM: 30.3%
LOX IMVI
  inhibition of growth at 10 µM: 20.8%
Malme-3M
  inhibition of growth at 10 µM: 33.6%
M14
  inhibition of growth at 10 µM: 19.2%
MDA-MB-435
  growth inhibition (GI): inactive
SK-MEL-28
  inhibition of growth at 10 µM: 13.7%
SK-MEL-5
  inhibition of growth at 10 µM: 25.4%
UACC-257
  inhibition of growth at 10 µM: 14.5%
UACC-62
  inhibition of growth at 10 µM: 28.1%
IGROV-1
  inhibition of growth at 10 µM: 45.6%
OVCAR-4
  inhibition of growth at 10 µM: 25.1%
OVCAR-8
  inhibition of growth at 10 µM: 17.2%
NCI/ADR-RES
  inhibition of growth at 10 µM: 20.5%
SK-OV-3
  inhibition of growth at 10 µM: 10.4%
786-0
  inhibition of growth at 10 µM: 19.3%
A498
  inhibition of growth at 10 µM: 49.9%
ACHN
  inhibition of growth at 10 µM: 27.7%
CAKI-1
  inhibition of growth at 10 µM: 46.8%
RXF 393
  inhibition of growth at 10 µM: 20.3%
SN12C
  inhibition of growth at 10 µM: 29.1%
TK-10
  inhibition of growth at 10 µM: 31.8%
UO-31
  inhibition of growth at 10 µM: 24.9%
PC-3
  inhibition of growth at 10 µM: 35.8%
DU-145
  inhibition of growth at 10 µM: 40%
MCF7
  inhibition of growth at 10 µM: 28.4%
MDA-MB-231
  inhibition of growth at 10 µM: 24.5%
Hs-578T
  inhibition of growth at 10 µM: 32.9%
BT-549
  inhibition of growth at 10 µM: 18.6%
T47D [1]
  inhibition of growth at 10 µM: 69.2%
MDA-MB-468
  inhibition of growth at 10 µM: 32%
T47D [2]
  IC50: 16.9 µM
